Assays:
Conditions in all cases: stereoisomer not certain
UniProt Q8VGC6 = target: T1, UniProt Q8VGC6
T1 sequence (whole entry): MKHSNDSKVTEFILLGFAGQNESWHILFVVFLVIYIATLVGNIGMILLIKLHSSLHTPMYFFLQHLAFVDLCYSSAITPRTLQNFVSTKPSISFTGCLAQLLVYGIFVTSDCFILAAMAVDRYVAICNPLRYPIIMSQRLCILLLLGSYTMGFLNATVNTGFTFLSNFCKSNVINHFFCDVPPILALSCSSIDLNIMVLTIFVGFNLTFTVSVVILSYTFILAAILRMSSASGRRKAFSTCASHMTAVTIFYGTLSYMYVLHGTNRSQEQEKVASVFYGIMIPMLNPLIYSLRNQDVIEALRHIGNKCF
Method in brief: (§1)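 Each entry records the cell line, G-protein, co-transfected protein and tags used. Methods varied with the source, often transient luciferase assays in mammalian cell lines. A receptor–molecule pair is called responsive (active) if the original authors judged its signal statistically different from baseline and non-responsive (inactive) otherwise.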

UniProt Q8VGD7 = target: T2, UniProt Q8VGD7
T2 sequence (whole entry): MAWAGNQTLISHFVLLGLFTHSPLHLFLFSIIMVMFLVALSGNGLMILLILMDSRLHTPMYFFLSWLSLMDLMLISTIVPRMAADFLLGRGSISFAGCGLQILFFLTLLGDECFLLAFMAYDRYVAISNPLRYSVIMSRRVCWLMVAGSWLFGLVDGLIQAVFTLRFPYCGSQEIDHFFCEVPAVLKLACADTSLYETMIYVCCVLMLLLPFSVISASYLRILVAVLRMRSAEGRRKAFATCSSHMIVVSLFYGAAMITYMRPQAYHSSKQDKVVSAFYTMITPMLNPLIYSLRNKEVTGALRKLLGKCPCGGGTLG
Method in brief: as §1

UniProt Q8VGH1 = target: T3, UniProt Q8VGH1
T3 sequence (whole entry): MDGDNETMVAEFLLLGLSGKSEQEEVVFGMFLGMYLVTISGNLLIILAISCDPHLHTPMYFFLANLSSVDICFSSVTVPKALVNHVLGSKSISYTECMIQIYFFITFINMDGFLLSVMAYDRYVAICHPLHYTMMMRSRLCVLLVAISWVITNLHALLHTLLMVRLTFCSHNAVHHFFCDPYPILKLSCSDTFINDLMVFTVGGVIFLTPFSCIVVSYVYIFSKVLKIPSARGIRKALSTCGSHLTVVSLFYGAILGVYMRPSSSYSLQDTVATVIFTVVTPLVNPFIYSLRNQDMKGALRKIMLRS
Method in brief: as §1

UniProt Q8VGJ1 = target: T4, UniProt Q8VGJ1
T4 sequence (whole entry): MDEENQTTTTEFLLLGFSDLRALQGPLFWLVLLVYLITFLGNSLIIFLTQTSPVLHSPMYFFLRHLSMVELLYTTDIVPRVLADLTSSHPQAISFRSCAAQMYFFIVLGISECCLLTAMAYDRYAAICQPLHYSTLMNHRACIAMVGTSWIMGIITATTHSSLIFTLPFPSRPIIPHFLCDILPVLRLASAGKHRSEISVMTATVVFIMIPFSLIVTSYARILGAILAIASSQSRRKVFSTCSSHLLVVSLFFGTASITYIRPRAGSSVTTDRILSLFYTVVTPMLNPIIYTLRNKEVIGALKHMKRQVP
Method in brief: as §1

UniProt Q8VGJ3 = target: T5, UniProt Q8VGJ3
T5 sequence (whole entry): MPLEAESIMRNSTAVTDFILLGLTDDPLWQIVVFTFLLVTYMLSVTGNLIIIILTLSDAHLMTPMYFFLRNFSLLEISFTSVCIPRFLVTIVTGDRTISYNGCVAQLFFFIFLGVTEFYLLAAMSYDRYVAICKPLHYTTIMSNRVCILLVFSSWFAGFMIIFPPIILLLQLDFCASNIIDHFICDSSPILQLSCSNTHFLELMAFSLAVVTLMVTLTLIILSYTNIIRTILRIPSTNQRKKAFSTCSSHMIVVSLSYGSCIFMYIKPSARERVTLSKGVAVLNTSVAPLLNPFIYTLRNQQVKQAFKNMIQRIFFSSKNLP
Method in brief: as §1

UniProt Q8VGJ5 = target: T6, UniProt Q8VGJ5
T6 sequence (whole entry): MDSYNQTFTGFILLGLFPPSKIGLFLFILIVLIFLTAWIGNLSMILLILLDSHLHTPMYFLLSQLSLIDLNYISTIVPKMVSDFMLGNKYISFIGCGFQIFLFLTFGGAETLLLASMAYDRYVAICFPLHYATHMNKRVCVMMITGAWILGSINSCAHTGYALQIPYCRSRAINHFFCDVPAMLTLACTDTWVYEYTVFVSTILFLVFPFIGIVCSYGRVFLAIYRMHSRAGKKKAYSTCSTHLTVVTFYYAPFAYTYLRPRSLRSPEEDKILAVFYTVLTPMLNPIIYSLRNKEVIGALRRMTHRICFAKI
Method in brief: as §1

UniProt Q8VGL0 = target: T7, UniProt Q8VGL0
T7 sequence (whole entry): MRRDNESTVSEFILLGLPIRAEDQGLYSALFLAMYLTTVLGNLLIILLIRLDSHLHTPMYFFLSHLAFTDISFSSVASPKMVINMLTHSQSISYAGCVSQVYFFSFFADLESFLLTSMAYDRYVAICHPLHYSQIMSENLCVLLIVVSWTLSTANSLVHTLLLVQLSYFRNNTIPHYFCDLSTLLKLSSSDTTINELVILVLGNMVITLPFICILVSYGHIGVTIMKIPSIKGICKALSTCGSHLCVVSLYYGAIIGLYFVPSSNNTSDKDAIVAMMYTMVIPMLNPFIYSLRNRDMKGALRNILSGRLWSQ
Method in brief: as §1

UniProt Q8VGL7 = target: T8, UniProt Q8VGL7
T8 sequence (whole entry): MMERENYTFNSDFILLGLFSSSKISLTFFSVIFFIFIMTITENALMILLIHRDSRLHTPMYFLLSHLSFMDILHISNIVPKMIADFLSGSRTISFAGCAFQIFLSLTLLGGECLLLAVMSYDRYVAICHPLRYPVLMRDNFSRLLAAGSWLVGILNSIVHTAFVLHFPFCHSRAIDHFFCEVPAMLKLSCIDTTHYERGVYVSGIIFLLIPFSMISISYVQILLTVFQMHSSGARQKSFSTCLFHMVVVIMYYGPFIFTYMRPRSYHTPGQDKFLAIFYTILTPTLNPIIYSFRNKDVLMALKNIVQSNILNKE
Method in brief: as §1

UniProt Q8VGM2 = target: T9, UniProt Q8VGM2
T9 sequence (whole entry): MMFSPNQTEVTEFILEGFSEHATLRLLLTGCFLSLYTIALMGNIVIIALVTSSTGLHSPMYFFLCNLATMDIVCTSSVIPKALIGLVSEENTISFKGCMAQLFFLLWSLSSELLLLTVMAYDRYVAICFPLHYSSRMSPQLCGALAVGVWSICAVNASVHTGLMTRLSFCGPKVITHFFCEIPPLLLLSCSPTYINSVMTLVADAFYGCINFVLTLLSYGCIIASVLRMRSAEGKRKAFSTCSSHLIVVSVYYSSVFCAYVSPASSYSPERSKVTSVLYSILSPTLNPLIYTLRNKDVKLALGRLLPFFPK
Method in brief: as §1

UniProt Q8VGP6 = target: T10, UniProt Q8VGP6
T10 sequence (whole entry): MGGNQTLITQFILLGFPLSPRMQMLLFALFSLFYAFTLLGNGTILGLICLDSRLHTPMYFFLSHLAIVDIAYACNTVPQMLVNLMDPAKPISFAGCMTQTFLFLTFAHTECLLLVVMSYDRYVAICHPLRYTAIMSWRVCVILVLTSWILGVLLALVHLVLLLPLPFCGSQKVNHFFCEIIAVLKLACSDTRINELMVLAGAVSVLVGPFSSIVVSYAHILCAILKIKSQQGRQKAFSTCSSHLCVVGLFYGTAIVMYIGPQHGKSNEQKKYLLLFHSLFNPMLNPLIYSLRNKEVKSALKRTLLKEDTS
Method in brief: as §1

UniProt Q8VGQ3 = target: T11, UniProt Q8VGQ3
T11 sequence (whole entry): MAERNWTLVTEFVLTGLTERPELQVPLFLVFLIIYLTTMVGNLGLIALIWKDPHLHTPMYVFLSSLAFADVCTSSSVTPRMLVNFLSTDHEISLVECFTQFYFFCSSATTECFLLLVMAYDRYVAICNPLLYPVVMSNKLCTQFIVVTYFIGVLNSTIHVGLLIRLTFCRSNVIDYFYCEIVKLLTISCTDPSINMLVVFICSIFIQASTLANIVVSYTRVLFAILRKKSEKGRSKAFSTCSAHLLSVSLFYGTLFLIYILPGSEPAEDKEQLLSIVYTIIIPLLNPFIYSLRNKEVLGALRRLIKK
Method in brief: as §1

UniProt Q8VGT4 = target: T12, UniProt Q8VGT4
T12 sequence (whole entry): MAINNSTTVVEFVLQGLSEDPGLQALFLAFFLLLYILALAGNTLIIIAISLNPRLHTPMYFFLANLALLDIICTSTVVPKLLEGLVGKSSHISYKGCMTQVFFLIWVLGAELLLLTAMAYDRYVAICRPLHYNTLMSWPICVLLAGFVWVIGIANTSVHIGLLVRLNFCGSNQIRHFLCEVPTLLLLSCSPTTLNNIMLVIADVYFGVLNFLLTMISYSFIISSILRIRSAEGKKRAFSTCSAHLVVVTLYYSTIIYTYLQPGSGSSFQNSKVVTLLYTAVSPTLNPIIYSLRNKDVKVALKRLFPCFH
Method in brief: as §1

UniProt Q8VGU3 = target: T13, UniProt Q8VGU3
T13 sequence (whole entry): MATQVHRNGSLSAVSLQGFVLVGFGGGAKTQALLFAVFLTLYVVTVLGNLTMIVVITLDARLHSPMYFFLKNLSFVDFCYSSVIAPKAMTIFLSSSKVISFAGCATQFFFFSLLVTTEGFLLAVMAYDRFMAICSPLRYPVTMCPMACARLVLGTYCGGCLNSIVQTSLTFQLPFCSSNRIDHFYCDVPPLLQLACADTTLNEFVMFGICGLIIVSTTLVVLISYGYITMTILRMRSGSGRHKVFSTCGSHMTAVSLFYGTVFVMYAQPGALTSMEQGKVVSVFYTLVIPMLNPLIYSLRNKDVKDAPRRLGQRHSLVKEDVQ
Method in brief: as §1

UniProt Q8VGV1 = target: T14, UniProt Q8VGV1
T14 sequence (whole entry): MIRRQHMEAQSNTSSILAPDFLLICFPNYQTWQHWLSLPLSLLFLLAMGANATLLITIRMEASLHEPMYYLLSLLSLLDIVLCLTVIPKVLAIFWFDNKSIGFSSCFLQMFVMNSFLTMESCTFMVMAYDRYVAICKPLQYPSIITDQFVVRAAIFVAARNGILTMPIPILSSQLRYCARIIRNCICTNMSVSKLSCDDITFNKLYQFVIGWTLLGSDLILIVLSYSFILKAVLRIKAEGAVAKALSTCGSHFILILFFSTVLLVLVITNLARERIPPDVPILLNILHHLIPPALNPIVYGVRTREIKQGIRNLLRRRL
Method in brief: as §1

UniProt Q8VGV7 = target: T15, UniProt Q8VGV7
T15 sequence (whole entry): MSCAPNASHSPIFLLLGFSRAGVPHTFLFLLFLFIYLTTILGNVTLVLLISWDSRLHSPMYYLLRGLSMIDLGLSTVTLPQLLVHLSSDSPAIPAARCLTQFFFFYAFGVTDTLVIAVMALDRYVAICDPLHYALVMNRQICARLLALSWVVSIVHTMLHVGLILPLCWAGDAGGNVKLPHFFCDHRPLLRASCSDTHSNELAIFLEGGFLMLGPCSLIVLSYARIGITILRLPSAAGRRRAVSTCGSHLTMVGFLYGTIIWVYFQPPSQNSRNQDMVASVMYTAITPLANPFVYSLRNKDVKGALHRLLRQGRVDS
Method in brief: as §1

UniProt Q8VGX3 = target: T16, UniProt Q8VGX3
T16 sequence (whole entry): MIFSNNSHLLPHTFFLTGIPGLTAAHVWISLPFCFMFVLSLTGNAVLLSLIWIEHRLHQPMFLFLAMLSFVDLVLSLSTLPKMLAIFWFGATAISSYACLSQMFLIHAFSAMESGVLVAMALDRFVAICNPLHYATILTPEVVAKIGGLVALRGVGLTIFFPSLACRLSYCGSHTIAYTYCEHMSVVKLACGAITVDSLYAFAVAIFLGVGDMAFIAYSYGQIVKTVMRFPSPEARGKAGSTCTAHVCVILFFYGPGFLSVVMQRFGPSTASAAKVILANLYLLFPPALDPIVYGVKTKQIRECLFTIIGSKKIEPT
Method in brief: as §1

UniProt Q8VGX5 = target: T17, UniProt Q8VGX5
T17 sequence (whole entry): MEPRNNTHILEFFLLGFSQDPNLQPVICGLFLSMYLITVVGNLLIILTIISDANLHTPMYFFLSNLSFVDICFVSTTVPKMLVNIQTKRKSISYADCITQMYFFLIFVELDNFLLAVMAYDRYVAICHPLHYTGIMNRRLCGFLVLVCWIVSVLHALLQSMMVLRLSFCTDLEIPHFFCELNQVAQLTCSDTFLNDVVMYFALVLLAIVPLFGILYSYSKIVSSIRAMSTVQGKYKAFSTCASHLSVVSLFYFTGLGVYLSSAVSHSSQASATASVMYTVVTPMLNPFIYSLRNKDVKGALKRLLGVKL
Method in brief: as §1

Measured: odorant receptor agonist call

CC(C)C12CCC(C)(CC1)O2
inactive: UniProt Q8VGC6

CCCCCC(=O)CC
active: UniProt Q8VGC6 | UniProt Q8VGJ5
inactive: all other assays above

CCCCC(=O)CC
active: UniProt Q8VGC6 | UniProt Q8VGJ5
inactive: all other assays above

Reference: the M2OR odorant receptor database
